# According to ChEMBL document CHEMBL1125344, “(Pyridylcyanomethyl)piperazines as orally active PAF antagonists” (J Med Chem, 1992):
# Tests used:
# [1] = target: Platelet-activating factor receptor (Rattus norvegicus) (UniProt P46002); experiment: Dose required to inhibit PAF-induced hypotension (PAF-Antagonistic activity) in normotensive rats by 50%.; format: functional
# In short: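 Male Sprague-Dawley rats, 180-220 g, anesthetized with sodium pentobarbital ip. Carotid blood pressure recorded. Compound given iv in saline (1 mL/kg) via femoral vein 3 min before PAF 0.5 µg/kg iv; vehicle controls. ID50 by linear regression of one curve of at least four doses, each the mean % inhibition from two or more experiments.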
# [2] = target: Platelet-activating factor receptor (Mus musculus) (UniProt Q62035); experiment: Oral dose required to inhibit PAF-induced mortality (PAF-Antagonistic activity)in mice by 50%.; format: functional; details: Mus sp.
# In short: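 Male Swiss mice, 22-26 g, in groups of 10. Compound or saline given po (20 mL/kg) 60 min before C18-PAF 100 µg/kg plus propranolol 1 mg/kg by tail vein. ID50 from percent inhibition of mortality versus controls.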
# [3] = target: Platelet-activating factor receptor (Rattus norvegicus) (UniProt P46002); experiment: In vivo dose administered intravenously to inhibit PAF-induced hypotension (PAF-Antagonistic activity) in normotensive rats by 55%.; format: functional, organism-based
# [4] = target: Platelet-activating factor receptor (Rattus norvegicus) (UniProt P46002); experiment: In vivo dose administered intravenously to inhibit PAF-induced hypotension (PAF-Antagonistic activity) in normotensive rats by 59%.; format: functional, organism-based
# Chain of Platelet-activating factor receptor (Rattus norvegicus) (P46002 whole entry): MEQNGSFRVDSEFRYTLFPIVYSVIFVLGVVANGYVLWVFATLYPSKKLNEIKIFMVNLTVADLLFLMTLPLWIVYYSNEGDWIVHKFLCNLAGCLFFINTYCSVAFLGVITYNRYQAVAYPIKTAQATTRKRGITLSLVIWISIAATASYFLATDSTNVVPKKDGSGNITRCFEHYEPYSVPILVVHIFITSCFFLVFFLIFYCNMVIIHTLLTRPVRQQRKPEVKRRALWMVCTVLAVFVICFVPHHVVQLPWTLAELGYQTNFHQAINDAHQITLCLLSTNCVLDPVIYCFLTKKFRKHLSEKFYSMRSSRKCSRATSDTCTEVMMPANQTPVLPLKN
# Chain of Platelet-activating factor receptor (Mus musculus) (Q62035 whole entry): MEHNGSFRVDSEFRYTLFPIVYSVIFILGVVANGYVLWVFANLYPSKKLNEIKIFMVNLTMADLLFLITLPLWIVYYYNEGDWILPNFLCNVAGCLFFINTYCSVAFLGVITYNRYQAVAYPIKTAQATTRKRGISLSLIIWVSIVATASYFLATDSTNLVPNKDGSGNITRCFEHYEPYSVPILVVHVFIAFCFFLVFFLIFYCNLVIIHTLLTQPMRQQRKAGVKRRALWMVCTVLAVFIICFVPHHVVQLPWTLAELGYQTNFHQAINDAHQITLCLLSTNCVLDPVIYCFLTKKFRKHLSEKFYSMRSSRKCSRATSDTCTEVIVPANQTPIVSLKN
Structure (SMILES),ID50 [1],ID50 [2],ID50 [3],ID50 [4]
N#CC1(Nc2cccnc2)CCN(C(=O)CC(c2ccccc2)c2ccccc2)CC1,0.04 mg/kg,12 mg/kg,,
CCCCC(=O)N1CCN(C(C#N)c2cccnc2)CC1 (configuration not stated),4.3 mg/kg,> 50 mg/kg,,
N#CC(c1cccnc1)N1CCN(C(=O)C(c2ccccc2)c2ccccc2)CC1 (configuration not stated),0.11 mg/kg,12 mg/kg,,
N#CC(c1cccc(C(F)(F)F)c1)N1CCN(C(=O)CC(c2ccccc2)c2ccccc2)CC1 (configuration not stated),> 5 mg/kg,> 30 mg/kg,,
N#CC(c1cccnc1)N1CCN(C(=O)Cc2ccccc2)CC1 (configuration not stated),1.5 mg/kg,50 mg/kg,,
N#CC(c1cccnc1)N1CCN(C(=O)CNC(Cc2ccccc2)c2ccccc2)CC1 (configuration not stated),0.38 mg/kg,> 10 mg/kg,,
COc1cc(C(=O)N2CCN(C(=S)c3cccnc3)CC2)cc(OC)c1OC,> 5 mg/kg,100 mg/kg,,
CN(CC(=O)N1CCN(C(C#N)c2cccnc2)CC1)C(c1ccccc1)c1ccccc1 (configuration not stated),0.33 mg/kg,4.6 mg/kg,,
N#CC(=C1CCN(C(=O)CC(c2ccccc2)c2ccccc2)CC1)c1cccnc1,0.42 mg/kg,30 mg/kg,,
N#CC(c1cccnc1)N1CCN(C(=S)C(c2ccccc2)c2ccccc2)CC1 (configuration not stated),0.45 mg/kg,> 50 mg/kg,,
N#CC(c1cncs1)N1CCN(C(=O)CC(c2ccccc2)c2ccccc2)CC1 (configuration not stated),0.75 mg/kg,25 mg/kg,,
N#CC(c1cccnc1)N1CCN(C(=O)CC(O)(c2ccccc2)c2ccccc2)CC1 (configuration not stated),0.061 mg/kg,4.7 mg/kg,,
N#CC(c1cccnc1)N1CCN(C(=O)c2ccc3ccccc3c2)CC1 (configuration not stated),,,5 mg/kg,
Cn1cc(C(C#N)N2CCN(C(=O)CC(c3ccccc3)c3ccccc3)CC2)c2ccccc21 (configuration not stated),> 5 mg/kg,,,
N#CC(c1cccnc1)N1CCC(OC(=O)CC(c2ccccc2)c2ccccc2)CC1 (configuration not stated),> 5 mg/kg,,,
O=C(C(c1ccccc1)c1ccccc1)N1CCN(Cc2cccnc2)CC1,2.7 mg/kg,,,
N#CC(c1cccnc1)N1CCN(C(=O)Cc2cccc3ccccc23)CC1 (configuration not stated),1.3 mg/kg,> 50 mg/kg,,
CCCCCCCC(=O)N1CCN(C(C#N)c2cccnc2)CC1 (configuration not stated),1.2 mg/kg,100 mg/kg,,
N#CC(c1cccnc1)N1CCN(C(=O)/C(=C/c2ccccc2)c2ccccc2)CC1 (configuration not stated),0.17 mg/kg,> 20 mg/kg,,
CC(C(=O)N1CCN(C(C#N)c2cccnc2)CC1)c1ccccc1 (configuration not stated),0.26 mg/kg,> 50 mg/kg,,
N#CC(c1cccnc1)N1CCN(C(=O)C(Cc2ccccc2)Cc2ccccc2)CC1 (configuration not stated),0.68 mg/kg,100 mg/kg,,

Structure (SMILES),ID50 [1],ID50 [2],ID50 [3],ID50 [4]
CC(c1ccccc1)N(C)CC(=O)N1CCN(C(C#N)c2cccnc2)CC1 (configuration not stated),0.77 mg/kg,> 50 mg/kg,,
CC(C)(C)C(=O)N1CCN(C(C#N)c2cccnc2)CC1 (configuration not stated),> 5 mg/kg,,,
COc1cc(CCC(=O)N2CCN(C(=O)c3cc(OC)c(OC)c(OC)c3)CC2)cc(OC)c1OC,> 5 mg/kg,,,
COc1cc(C(=O)N2CCN(C(=O)c3cccnc3)CC2)cc(OC)c1OC,> 5 mg/kg,> 100 mg/kg,,
CN(CCCc1ccccc1)CC(=O)N1CCN(C(C#N)c2cccnc2)CC1 (configuration not stated),> 5 mg/kg,,,
N#CC1(Nc2cccnc2)CCN(C(=O)CNC(c2ccccc2)c2ccccc2)CC1,0.096 mg/kg,15 mg/kg,,
CC(C(=O)N1CCN(C(C#N)c2cccnc2)CC1)(c1ccccc1)c1ccccc1 (configuration not stated),0.14 mg/kg,> 30 mg/kg,,
COc1cc(C(=O)N2CCN(C(=O)c3cc(OC)c(OC)c(OC)c3)CC2)cc(OC)c1OC,4.7 mg/kg,> 100 mg/kg,,
N#CC(c1cccnc1)N1CCN(CCNC(=O)C(c2ccccc2)c2ccccc2)CC1 (configuration not stated),0.29 mg/kg,50 mg/kg,,
N#CC(c1cccnc1)N1CCN(C(=O)CCNC(c2ccccc2)c2ccccc2)CC1 (configuration not stated),0.025 mg/kg,5.4 mg/kg,,
N#CC(c1cccnc1)C1CCN(C(=O)CNC(c2ccccc2)c2ccccc2)CC1 (configuration not stated),0.03 mg/kg,2.6 mg/kg,,
COc1cc(CC(=O)N2CCN(C(C#N)c3cccnc3)CC2)cc(OC)c1OC (configuration not stated),2.5 mg/kg,> 50 mg/kg,,
N#CC(c1cccnc1)N1CCN(C(=O)CNCCC(c2ccccc2)c2ccccc2)CC1 (configuration not stated),0.21 mg/kg,14 mg/kg,,
N#CC(c1cccnc1)N1CCN(C(=O)CN(Cc2ccccc2)c2ccccc2)CC1 (configuration not stated),0.42 mg/kg,> 30 mg/kg,,
N#CC(c1cccc(Cl)c1)N1CCN(C(=O)CC(c2ccccc2)c2ccccc2)CC1 (configuration not stated),> 5 mg/kg,> 30 mg/kg,,
N#CC(c1cccnc1)N1CCN(C(=O)CNCCCc2ccccc2)CC1 (configuration not stated),1.3 mg/kg,50 mg/kg,,
N#CC(c1ccncc1)N1CCN(C(=O)CCNC(c2ccccc2)c2ccccc2)CC1 (configuration not stated),0.037 mg/kg,3.2 mg/kg,,
N#CC(c1cccnc1)C1CCN(C(=O)C(c2ccccc2)c2ccccc2)CC1 (configuration not stated),0.023 mg/kg,14 mg/kg,,
N#CC(c1cccnc1)N1CCN(CCC(c2ccccc2)c2ccccc2)CC1 (configuration not stated),3.1 mg/kg,15 mg/kg,,
N#CC(c1cccnc1)N1CCN(CC(=O)NCCC(c2ccccc2)c2ccccc2)CC1 (configuration not stated),3 mg/kg,> 30 mg/kg,,
N#CC(c1cccc([N+](=O)[O-])c1)N1CCN(C(=O)CC(c2ccccc2)c2ccccc2)CC1 (configuration not stated),> 5 mg/kg,> 30 mg/kg,,

Structure (SMILES),ID50 [1],ID50 [2],ID50 [3],ID50 [4]
Cn1ccc(C(C#N)N2CCN(C(=O)CC(c3ccccc3)c3ccccc3)CC2)c1 (configuration not stated),4.2 mg/kg,,,
N#CC(c1cccnc1)N1CCN(C(=O)CNCc2ccccc2)CC1 (configuration not stated),0.8 mg/kg,50 mg/kg,,
O=C(CC(c1ccccc1)c1ccccc1)N1CCN(Cc2cccnc2)CC1,0.48 mg/kg,35 mg/kg,,
Cc1nnc2n1-c1sc(CCC(=O)N3CCOCC3)cc1C(c1ccccc1Cl)=NC2,0.17 mg/kg,0.97 mg/kg,,
N#CC(c1cccnc1)N1CCN(C(=O)CNC(c2ccccc2)c2ccccc2)CC1 (configuration not stated),0.023 mg/kg,5.9 mg/kg,,
COc1cc(C(=O)N2CCN(C(C#N)c3cccnc3)CC2)cc(OC)c1OC (configuration not stated),4.4 mg/kg,> 100 mg/kg,,
N#CC(c1cccnc1)N1CCN(CCNC(=O)CC(c2ccccc2)c2ccccc2)CC1 (configuration not stated),2.2 mg/kg,,,
N#CC(c1cccnc1)N1CCN(C(=O)C(Cc2ccccc2)c2ccccc2)CC1 (configuration not stated),0.12 mg/kg,> 50 mg/kg,,
O=C(c1cccnc1)N1CCN(C(=O)C(c2ccccc2)c2ccccc2)CC1,> 5 mg/kg,,,
N#CC(c1cccnc1)N1CCN(C(=O)OCC(c2ccccc2)c2ccccc2)CC1 (configuration not stated),0.078 mg/kg,> 30 mg/kg,,
N#CC(c1cccnc1)N1CCN(C(=O)Cc2c[nH]c3ccccc23)CC1 (configuration not stated),3.3 mg/kg,> 50 mg/kg,,
N#CC(c1cccnc1)N1CCN(C(=O)C(CCc2ccccc2)c2ccccc2)CC1 (configuration not stated),0.73 mg/kg,,,
N#CC(c1cccnc1)N1CCN(C(=O)CN(Cc2ccccc2)Cc2ccccc2)CC1 (configuration not stated),1.7 mg/kg,> 10 mg/kg,,
N#CC(c1cccnc1)N1CCN(C(=O)CCc2ccccc2)CC1 (configuration not stated),1.2 mg/kg,44 mg/kg,,
COc1cc(CCC(=O)N2CCN(C(C#N)c3cccnc3)CC2)cc(OC)c1OC (configuration not stated),2 mg/kg,100 mg/kg,,
CCCCCCCCCCCCCCCC(=O)N1CCN(C(C#N)c2cccnc2)CC1 (configuration not stated),> 5 mg/kg,,,
N#CC(c1cccnc1)N1CCN(C(=O)CNc2cccc3ccccc23)CC1 (configuration not stated),2.5 mg/kg,,,
N#CC(c1ccncc1)N1CCN(C(=O)CC(O)(c2ccccc2)c2ccccc2)CC1 (configuration not stated),0.061 mg/kg,7.7 mg/kg,,
N#CC(CN1CCN(C(=O)C(c2ccccc2)c2ccccc2)CC1)c1cccnc1 (configuration not stated),> 5 mg/kg,,,
COc1cc(C(=O)N2CCN(C(C#N)c3ccccn3)CC2)cc(OC)c1OC (configuration not stated),> 5 mg/kg,,,
N#CC(c1cccnc1)N1CCN(C(=O)CNCC(c2ccccc2)c2ccccc2)CC1 (configuration not stated),0.36 mg/kg,> 10 mg/kg,,

Structure (SMILES),ID50 [1],ID50 [2],ID50 [3],ID50 [4]
N#CC(c1ccncc1)N1CCN(C(=O)CNC(=O)C(c2ccccc2)c2ccccc2)CC1 (configuration not stated),0.47 mg/kg,> 20 mg/kg,,
CC(NCC(=O)N1CCN(C(C#N)c2cccnc2)CC1)c1ccccc1 (configuration not stated),0.39 mg/kg,18 mg/kg,,
N#CC(c1cccnc1)N1CCN(C(=O)CNc2ccccc2)CC1 (configuration not stated),0.49 mg/kg,28 mg/kg,,
N#Cc1cccc(C(C#N)N2CCN(C(=O)CC(c3ccccc3)c3ccccc3)CC2)c1 (configuration not stated),> 5 mg/kg,> 30 mg/kg,,
NC(=O)C(c1cccnc1)N1CCN(C(=O)C(c2ccccc2)c2ccccc2)CC1 (configuration not stated),> 5 mg/kg,,,
N#CC(c1cccnc1)N1CCN(C(=O)/C=C/c2ccccc2)CC1 (configuration not stated),0.24 mg/kg,100 mg/kg,,
COc1cc(C(=O)N2CCN(Cc3cccnc3)CC2)cc(OC)c1OC,> 5 mg/kg,> 100 mg/kg,,
N#CC(c1ccncc1)N1CCN(C(=O)CC(c2ccccc2)c2ccccc2)CC1 (configuration not stated),0.041 mg/kg,7.3 mg/kg,,
O=C(CC(c1ccccc1)c1ccccc1)N1CCC(Nc2cccnc2)CC1,2.4 mg/kg,,,
N#CC(c1cccnc1)N1CCN(C(=O)C=C(c2ccccc2)c2ccccc2)CC1 (configuration not stated),0.049 mg/kg,50 mg/kg,,
CC(C#N)(c1cccnc1)N1CCN(C(=O)C(c2ccccc2)c2ccccc2)CC1 (configuration not stated),> 5 mg/kg,> 30 mg/kg,,
N#CC(c1ccncc1)N1CCN(CCNC(c2ccccc2)c2ccccc2)CC1 (configuration not stated),,29 mg/kg,,5 mg/kg
CN(CC(=O)N1CCN(C(C#N)c2cccnc2)CC1)c1ccccc1 (configuration not stated),2.2 mg/kg,,,
N#CC(c1cccnc1)N1CCN(C(=O)CC(c2ccccc2)c2ccccc2)CC1 (configuration not stated),0.013 mg/kg,12 mg/kg,,
O=C(C(c1ccccc1)c1ccccc1)N1CC[N+]([O-])(Cc2cccnc2)CC1,> 5 mg/kg,,,
N#CC(c1cccnc1)N1CCN(C(=O)NC(c2ccccc2)c2ccccc2)CC1 (configuration not stated),0.29 mg/kg,30 mg/kg,,
CC(c1cccnc1)N1CCN(C(=O)C(c2ccccc2)c2ccccc2)CC1 (configuration not stated),3.6 mg/kg,100 mg/kg,,
N#CC(c1cccnc1)N1CCN(C(=O)c2ccccc2)CC1 (configuration not stated),> 5 mg/kg,,,
